What is called half-life is the time needed for the level to fall by half in the phase considered.

The target in data set [1] is T1, Renin (Homo sapiens) (UniProt P00797).
T1 sequence (whole entry): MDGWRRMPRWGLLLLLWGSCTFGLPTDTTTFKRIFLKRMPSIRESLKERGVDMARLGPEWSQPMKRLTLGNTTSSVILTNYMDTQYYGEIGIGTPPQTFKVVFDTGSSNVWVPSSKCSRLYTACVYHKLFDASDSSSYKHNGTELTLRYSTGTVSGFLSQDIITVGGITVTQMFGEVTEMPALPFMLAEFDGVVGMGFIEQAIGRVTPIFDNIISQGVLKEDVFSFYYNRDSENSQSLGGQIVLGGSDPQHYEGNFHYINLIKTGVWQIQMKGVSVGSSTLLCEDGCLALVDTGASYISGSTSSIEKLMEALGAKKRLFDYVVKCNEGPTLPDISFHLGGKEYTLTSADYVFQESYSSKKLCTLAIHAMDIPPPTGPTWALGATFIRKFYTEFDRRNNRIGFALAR
Nature of the data set: (§1) Component […] rate constant by the compound against Renin was determined.

Data set [2] deals with T1, Renin (Homo sapiens). The description is as §1. More on the design: unit not given here.
Data set [3] can be described thus: Half life period of the compound. Format: ADME. The essentials:
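Half-life was calculated as ln2/koff (first-order decay). koff came from paired fluorescent-probe ligand exchange with recombinant human renin: 5.0×10^-8 M renin, 5.0×10^-7 M probe, pH 7.4 HEPES/octyl glucoside buffer, 37 °C, 5-min preincubation. The two curves were fitted simultaneously, with the probe rate constants held fixed.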

In turn, `CC(C)C[C@H](O)[C@H](O)[C@H](CC1CCCCC1)NC(=O)[C@@H](CC(=O)N(CC(=O)N(C)CCc1ccccn1)[C@@H](C)c1ccccc1)Cc1csc(N)n1` came in with a k on in data set [1] of 6.68e+06 M⁻¹ s⁻¹. Besides, the Koff in data set [2] stood at 0.00135. The compound also registered a half-life in data set [3] of 8.6 min.
The matching figures for `CC(C)C[C@H](O)[C@H](O)[C@H](CC1CCCCC1)NC(=O)[C@@H](CC(=O)N(CC(=O)N(C)CCc1ccccn1)CC1CCCCC1)Cc1csc(N)n1`: 5.93e+06 M⁻¹ s⁻¹, 0.00028 and 41.3 min.
On to `CC(C)C[C@H](O)[C@H](O)[C@H](CC1CCCCC1)NC(=O)[C@@H](CC(=O)N(CC(=O)N(C)CCc1ccccn1)CC1CCCCCC1)Cc1csc(N)n1`, for which the k on in data set [1] turned out to be 8.63e+06 M⁻¹ s⁻¹. For the same compound, the Koff in data set [2] was determined as 0.000234. In data set [3], this compound displayed a half-life of 49.4 min.
On to `CC(C)C[C@H](O)[C@H](O)[C@H](CC1CCCCC1)NC(=O)[C@@H](CC(=O)N(CC(=O)N(C)CCc1ccccn1)CC1(C)CCCCC1)Cc1csc(N)n1`, for which, in data set [1], the k on is 1.22e+07 M⁻¹ s⁻¹. This compound also had a Koff in data set [2] of 0.000569. In data set [3], this compound yielded a half-life of 20.3 min.
On to `CC(C)C[C@H](O)[C@H](O)[C@H](CC1CCCCC1)NC(=O)[C@@H](CC(=O)N(CC(=O)N(C)CCN1CCOCC1)[C@@H](C)c1ccccc1)Cc1csc(N)n1`, for which, in data set [1], the k on was 2.07e+06 M⁻¹ s⁻¹. This compound also displayed a Koff in data set [2] of 0.00481. The half-life in data set [3] was 2.4 min.
The matching figures for `COC1(CN(CC(=O)N(C)CCc2ccccn2)C(=O)C[C@@H](Cc2csc(N)n2)C(=O)N[C@@H](CC2CCCCC2)[C@@H](O)[C@@H](O)CC(C)C)CCCCC1`: 2.28e+06 M⁻¹ s⁻¹, 0.00175 and 6.6 min.
The matching figures for `CC(C)C[C@H](O)[C@H](O)[C@H](CC1CCCCC1)NC(=O)[C@@H](CC(=O)N(CC(=O)N(C)CCC(=O)N1CCOCC1)[C@@H](C)c1ccccc1)Cc1csc(N)n1`: 2e+06 M⁻¹ s⁻¹, 0.0013 and 8.9 min.
The matching figures for `CC(C)C[C@H](O)[C@H](O)[C@H](CC1CCCCC1)NC(=O)[C@@H](CC(=O)N(CC(=O)N(C)CCN(C)C(=O)N1CCOCC1)[C@@H](C)c1ccccc1)Cc1csc(N)n1`: 5.43e+06 M⁻¹ s⁻¹, 0.00133 and 8.7 min.

The values above are taken from ChEMBL document CHEMBL1128576, “Time-resolved ligand exchange reactions: kinetic models for competitive inhibitors with recombinant human renin” (J Med Chem, 1995).
